Results as given in ChEMBL document CHEMBL1152967, “Scalarane-based sesterterpenoid RCE-protease inhibitors isolated from the Indonesian marine sponge Carteriospongia foliascens” (J Nat Prod, 2009).
In brackets after ≈: the same amount, converted by molar mass.

What was measured:
CAAX prenyl protease 2 = molecular target: T1, CAAX prenyl protease 2 (Homo sapiens, UniProt Q9Y256); experiment: Inhibition of human RCE1
T1 sequence (Q9Y256 whole entry): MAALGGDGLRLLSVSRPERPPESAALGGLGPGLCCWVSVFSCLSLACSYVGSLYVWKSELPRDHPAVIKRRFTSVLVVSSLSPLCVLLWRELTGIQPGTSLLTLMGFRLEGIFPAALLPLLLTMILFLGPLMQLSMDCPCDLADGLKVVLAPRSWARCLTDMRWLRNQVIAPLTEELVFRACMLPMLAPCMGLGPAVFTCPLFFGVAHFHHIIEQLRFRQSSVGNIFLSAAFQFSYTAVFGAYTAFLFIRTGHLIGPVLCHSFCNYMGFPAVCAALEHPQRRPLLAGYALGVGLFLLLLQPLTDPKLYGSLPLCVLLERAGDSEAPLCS
Summary of the method: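 Substrate was a fluorescent-labeled peptide from the carboxy terminus of farnesylated K-Ras. Cleavage was analyzed by reversed-phase HPLC. IC50 is reported in µg/mL.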

[1] = Cytotoxicity against human MDA468 cells harboring mutated PTEN and p53 after 3 days; assay type: functional, cell-based; conditions: MDA-MB-468, 72 h
LoVo = experiment: Cytotoxicity against human LoVo cells harboring mutated K-Ras after 3 days; assay type: functional, cell-based; conditions: 72 h
PC-3 = experiment: Cytotoxicity against human PC3 cells harboring mutated PTEN and p53 after 3 days; assay type: functional, cell-based; conditions: PC-3, 72 h
Caco-2 = experiment: Cytotoxicity against human Caco-2 cells harboring wild type Ras after 3 days; assay type: functional, cell-based; conditions: Caco-2, 72 h

CC[C@@]1(C)CCC[C@]2(C)[C@H]3C[C@H](OC(=O)CC(O)C(C)C)[C@]4(C)C=C(C(C)=O)[C@H](O)C[C@H]4[C@]3(C)CC[C@@H]12 (stereo not given in full)
IC50 (CAAX prenyl protease 2): 73.5 µM
IC50 [1]: 9.5 mg/L (≈ 18.4 µM)
IC50 (LoVo): 7.6 mg/L (≈ 14.7 µM)
IC50 (PC-3): 3.8 mg/L (≈ 7.35 µM)
IC50 (Caco-2): 3.4 mg/L (≈ 6.58 µM)

CCC(O)CC(=O)O[C@H]1C[C@H]2[C@@](C)(CC[C@H]3[C@@](C)(CC)CCC[C@]23C)[C@@H]2C[C@@H](O)C(C(C)=O)=C[C@@]12C (stereo not given in full)
IC50 (CAAX prenyl protease 2): > 199 µM
IC50 [1]: > 10 mg/L
IC50 (LoVo): > 10 mg/L
IC50 (PC-3): > 10 mg/L
IC50 (Caco-2): > 10 mg/L

CCO[C@@H]1C[C@H]2[C@]3(C)CC[C@H]4[C@@](C)(CC)CCC[C@]4(C)[C@H]3C[C@H](OC(=O)CC(O)C(C)C)[C@]2(C)C2=C1C(C)(O)OC2=O (stereo not given in full)
IC50 (CAAX prenyl protease 2): 7.31 µM
IC50 [1]: 4.4 mg/L (≈ 7.47 µM)
IC50 (LoVo): 2.9 mg/L (≈ 4.93 µM)
IC50 (PC-3): 3.2 mg/L (≈ 5.43 µM)
IC50 (Caco-2): 4.2 mg/L (≈ 7.13 µM)

CCC(O)CC(=O)O[C@H]1C[C@@H]2[C@@]3(C)CCC[C@](C)(CC)[C@@H]3CC[C@@]2(C)[C@@H]2C=CC3=C(C(=O)OC3(C)O)[C@@]12C (stereo not given in full)
IC50 (CAAX prenyl protease 2): 17 µM
IC50 [1]: > 10 mg/L
IC50 (LoVo): 3.4 mg/L (≈ 6.43 µM)
IC50 (PC-3): 3.7 mg/L (≈ 7 µM)
IC50 (Caco-2): 6.2 mg/L (≈ 11.7 µM)
